Assay outcomes from PubChem BioAssay.
T cruzi intra – inhibitors of intracellular Trypanosoma cruzi. intracellular Trypanosoma cruzi in host cells, plate reader. activity score (inhibition), % at 5.01 µM. hit rate 4.9% among 22,000; in the data active = activity score above about 55%; inconclusive = no clear call, values can overlap the other calls;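 note: parasites and compound incubated about four days before reading; 0% = median of neutral control wells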
A1 apoptosis 2 – compounds inhibiting A1, read as caspase activation; MEF A1-2A-BIM cells, caspase-Glo luminescence, 3 h; percent of clofoctol response, DMSO zero; caspase activation, % (no concentration beside the values); 24,000 tested, under 10 active; AID 2465; in the data active = caspase activation above about 5.9%; inconclusive = no clear call, values can overlap the other calls; inactive = below about 2.2%
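Material: mouse embryonic fibroblasts co-expressing A1 and BIM (A1-2A-BIM), primed for A1 dependence / Quantity: 2500 cells/well / Buffer or medium: RPMI-1640 growth medium with 10% FBS / Doses: 50 nL compound per well, pinned / Schedule: 3 h compound exposure at 37 °C / Signal: Caspase-Glo luminescence (DEVD substrate) / Measure: Caspase-3/7 activation, seen as rise in luminescence signal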
INS-1E ATP HTS – rescue of cytokine-induced death in INS-1E beta cells. hit rate 0.1% among 20,000. INS-1E cytokine-induced death, ATP luminescence, 48 h; normalised: neutral wells 0, positive control 100. protection from cytokine-induced ATP loss, % at 10 µM;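 active = mean replicate protection from cytokine-induced ATP loss at least 50% and at least 75% of replicates each reaching 50%; inconclusive = meets only one of the two criteria, mean or replicate share; inactive = fails both the mean and replicate share criteria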
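Test system: INS-1E rat cells | Quantity: 8000 cells per well | Medium: Phenol-red-free RPMI with 5% fetal bovine serum | Reagent: Cytokine cocktail of IFN-γ, TNF-α and IL-1β | Doses: One compound concentration, pin transfer | Timing: 48 h co-treatment, 10 min post-lysis read | Technique: Luminescent ATP assay (CellTiter-Glo)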
Numbers without * were called inactive. Many of the other results were omitted from the sample, so hits are more common in it than they were.

How did C[C@@H]1CN([C@@H](C)CO)C(=O)Cc2cc(NC(=O)NC3CCCCC3)ccc2O[C@H]1CN(C)Cc1ccc(C(=O)Nc2ccccc2N)cc1 do in these assays?
A1 apoptosis 2: 0.0

How did O=C(N/N=C/c1ccoc1)c1ccccn1 do in these assays?
T cruzi intra: -4.5; INS-1E ATP HTS: -0.7

How did O=C(NO)c1cccc(C(=O)N/N=C/c2cc3c(cc2Br)OCO3)c1 do in these assays?
T cruzi intra: 1.1; INS-1E ATP HTS: 0.3

Results for C[C@@H]1CCCCO[C@@H](CN(C)Cc2ccc(Cl)c(Cl)c2)[C@@H](C)CN([C@H](C)CO)C(=O)c2cc(NC(=O)Cc3ccccc3)ccc2O1 ?
T cruzi intra: 64.0*; A1 apoptosis 2: 0.0; INS-1E ATP HTS: -44.8

How did C[C@H](CO)N1C[C@H](C)[C@H](CN(C)Cc2ccc(C(F)(F)F)cc2)Oc2c(NC(=O)C3CCCCC3)cccc2C1=O do in these assays?
T cruzi intra: 1.5; INS-1E ATP HTS: -28.1

What do the screens show for `COc1ccc(C#Cc2ccc3c(c2)[C@]2(C(=O)N3)[C@H](C(N)=O)[C@H]3C(=O)O[C@H](c4ccccc4)[C@H](c4ccccc4)N3[C@@H]2c2ccccc2OCCO)cc1`?
A1 apoptosis 2: -0.5

Results for O=C1O[C@H](c2ccccc2)[C@H](c2ccccc2)N2[C@H]1[C@@H](C(=O)NC[C@H](O)c1ccccc1)[C@]1(C(=O)Nc3ccc(C#CCCO)cc31)[C@H]2c1ccccc1OCCO ?
A1 apoptosis 2: 1.1

How did O=C(N/N=C/c1c[nH]c2ccccc12)c1ccccn1 do in these assays?
T cruzi intra: -5.3; A1 apoptosis 2: -8.6; INS-1E ATP HTS: 15.8

How did N#Cc1ccc(/C=N/NC(=O)c2cccc(C(=O)NO)c2)cc1 do in these assays?
T cruzi intra: -5.6; A1 apoptosis 2: -0.7; INS-1E ATP HTS: 3.3

What do the screens show for `O=C(CCCCCC(=O)N/N=C/c1ccncc1Br)NO`?
A1 apoptosis 2: -0.3

How did CC1(C)COC(CCC/C=N/NC(=O)c2ccccn2)OC1 do in these assays?
T cruzi intra: -6.4; A1 apoptosis 2: 0.1; INS-1E ATP HTS: 5.2

Results for C[C@H]1CN([C@@H](C)CO)C(=O)c2cc(NC(=O)Nc3ccc(F)cc3)ccc2O[C@H]1CN(C)Cc1ccc(-c2ccccc2)cc1 ?
T cruzi intra: 64.9*; INS-1E ATP HTS: -40.9

Results for C[C@H]1CN([C@@H](C)CO)C(=O)Cc2cc(NC(=O)Cc3ccccc3)ccc2O[C@@H]1CN(C)Cc1ccc(C(F)(F)F)cc1 ?
T cruzi intra: 58.3*; A1 apoptosis 2: -0.1; INS-1E ATP HTS: -5.5

How did C[C@H]1CN([C@@H](C)CO)C(=O)c2cccc(NC(=O)c3ccc(-c4nccs4)cc3)c2O[C@H]1CN(C)Cc1ccc(Cl)c(Cl)c1 do in these assays?
T cruzi intra: 61.5*; A1 apoptosis 2: 0.3; INS-1E ATP HTS: -47.0

What do the screens show for `O=C(NO)c1ccc(C(=O)N/N=C/c2cc(Br)cc([N+](=O)[O-])c2O)cc1`?
T cruzi intra: 19.2; A1 apoptosis 2: -4.2; INS-1E ATP HTS: 7.6

What do the screens show for `Cc1cccc(CN(C)C[C@@H]2Oc3ncc(-c4cccc(C(F)(F)F)c4)cc3C(=O)N([C@H](C)CO)C[C@@H]2C)c1`?
T cruzi intra: 63.4*

What do the screens show for `C[C@@H]1CN([C@@H](C)CO)C(=O)c2cc(NC(=O)Cc3cn(C)c4ccccc34)ccc2O[C@@H]1CN(C)Cc1ccc(Cl)c(Cl)c1`?
T cruzi intra: 10.6; A1 apoptosis 2: -1.0; INS-1E ATP HTS: -32.6

How did N#Cc1ccc(/C=N/NC(=O)c2ccccn2)cc1 do in these assays?
T cruzi intra: -11.5; A1 apoptosis 2: -9.1; INS-1E ATP HTS: -14.7

Results for Cc1noc(C)c1S(=O)(=O)Nc1ccc2c(c1)CC(=O)N([C@@H](C)CO)C[C@@H](C)[C@@H](CN(C)Cc1ccc(C(=O)Nc3ccccc3N)cc1)O2 ?
T cruzi intra: 71.0*; INS-1E ATP HTS: -4.7

What do the screens show for `C[C@@H]1CN([C@H](C)CO)C(=O)Cc2cc(NC(=O)Cc3cn(C)c4ccccc34)ccc2O[C@H]1CN(C)Cc1ccc(Cl)c(Cl)c1`?
T cruzi intra: 62.9*; INS-1E ATP HTS: -17.0
